Data on five compounds can be found in ChEMBL document CHEMBL5380847, “Expanding the Paradigm of Structure-Based Drug Design: Molecular Dynamics Simulations Support the Development of New Pyridine-Based Protein Kinase C-Targeted Agonists” (J Med Chem, 2023).

Activity calls are given as the source filed them. The calls are words filed in the database; no cut-off is given here.

The test system of test [1] is Fibroblast of cardiac tissue. Kind of test: Effect on PKCalpha expression level in neonatal mouse Cardiac fibroblast cells at 10 uM measured for 24 hrs by Western blot analysis. The class given is functional, cell-based. In outline: (§1)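 Neonatal mouse cardiac fibroblasts were treated with 10 μM compound for 24 h and then lysed. Total protein was extracted, and PKCα, -δ and -ϵ levels were analysed by Western blotting. Levels were normalized to vehicle control (0.1% DMSO). Values are mean + SEM of N = 3 independent experiments.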
In general terms: Immunoblotting shows a protein as a band on a membrane.

Test [2] relates to Fibroblast of cardiac tissue. Kind of test: Effect on PKCepsilon expression level in neonatal mouse Cardiac fibroblast cells at 10 uM measured for 24 hrs by Western blot analysis. Type of test: functional, cell-based. Put shortly:
as §1

Test [3] has as its target Protein kinase C alpha type (Homo sapiens) (UniProt P17252). Description: Displacement of [3H]-PDBu-from full length human recombinant PKCalpha expressed in baculovirus infected Sf9 cells incubated for 10 mins by microbeta liquid scintillation counter analysis. The note with it: filed as agonist, dose 1-30 µM. In general terms: Loss of bound radioactivity is the signal in a displacement assay; it reports binding, not function.

The subject of test [4] is Fibroblast of cardiac tissue. Description: Effect on PKCdelta expression level in neonatal mouse Cardiac fibroblast cells at 10 uM measured for 24 hrs by Western blot analysis. The class given is functional, cell-based. In outline:
as §1

The next test deals with Cardiac fibroblast. Description: Inhibition of PKC-mediated ERK1/2 phosphorylation in neonatal mouse Cardiac fibroblast cells incubated for 30 mins in presence of PKC inhibitor Go6983 by Alphalisa analysis. The class given is cell-based. In outline: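 Neonatal mouse cardiac fibroblasts were pretreated, or not, with the PKC inhibitor Gö6983 (1 μM). Cells were then exposed for 30 min to compounds at 10 μM (PMA at 10 nM). Total and phospho-ERK1/2 in lysates were quantified by Alpha technology and normalized to DMSO control. Values are mean + SEM (N = 3), analysed by randomized block ANOVA with Dunnett's post hoc test.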
Background: Bead proximity is the source of the signal in Alpha formats.

For the next test, the system named is DU-145. Kind of test: Anticancer activity against human DU-145 cells assessed as reduction in cell viability at 0.03 to 30 uM measured after 24 hrs by MTT assay. The class given is functional, cell-based. As to conditions: dose 0.03-30 µM. Put shortly: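 DU145 human prostate cancer cells were exposed for 24 h to compounds at 0.3, 3.0 and 30 μM, with 0.03 μM added for the reference. Viability was read by MTT and expressed as percent of vehicle control (0.1% DMSO). Values are mean + SEM of N = 3–4 independent experiments.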

Test [5] concerns the target Protein kinase C alpha type (Homo sapiens) (UniProt P17252). Kind of test: Displacement of [3H]-PDBu-from full length human recombinant PKCalpha expressed in baculovirus infected Sf9 cells at 1 to 30 uM incubated for 10 mins by microbeta liquid scintillation counter analysis. As to conditions: dose 1-30 µM.

As for `CN(Cc1cccc(C(F)(F)F)c1)C(=O)c1cc(CO)cc(C(=O)N(C)Cc2cccc(C(F)(F)F)c2)n1`, the outcome (in test [1]; in test [2]; in test [4]; in the test with DU-145) was inactive. In addition, in test [3], the Activity result is “Dose-Dependent Effect”. In the test with Cardiac fibroblast, the inhibition entry was “Active”.
`O=C(OCc1cccc(C(F)(F)F)c1)c1cc(CO)cc(C(=O)OCc2cccc(C(F)(F)F)c2)c1`: the result in test [1], in test [2] and in test [4] was inactive. Also, the inhibition result in the test on Cardiac fibroblast is “Active”.
Take `O=C(OCc1cccc(C(F)(F)F)c1)c1cc(CO)cc(C(=O)OCc2cccc(C(F)(F)F)c2)n1`: the outcome (in test [5]; with DU-145) was inactive.
In the case of `CCCCC(CC)OC(=O)c1cc(CO)cc(C(=O)OC(CC)CCCC)n1` (stereo unspecified), the Activity result in test [3] was “Dose-Dependent Effect”. For the same compound, the outcome (in test [4]; with DU-145) was inactive.
Turning to `CCCCCCCCNC(=O)c1cc(CO)cc(C(=O)NCCCCCCCC)n1`, the outcome in the test on DU-145 was inactive.
